The source of these data is ChEMBL document CHEMBL3351764, “Design, synthesis and biological activity of flavonoid derivatives as selective agonists for neuromedin U 2 receptor” (Bioorg Med Chem, 2014).

Experiment [1] concerns the target T1, Neuromedin-U receptor 1 (Homo sapiens) (UniProt Q9HB89).
T1 sequence (whole entry): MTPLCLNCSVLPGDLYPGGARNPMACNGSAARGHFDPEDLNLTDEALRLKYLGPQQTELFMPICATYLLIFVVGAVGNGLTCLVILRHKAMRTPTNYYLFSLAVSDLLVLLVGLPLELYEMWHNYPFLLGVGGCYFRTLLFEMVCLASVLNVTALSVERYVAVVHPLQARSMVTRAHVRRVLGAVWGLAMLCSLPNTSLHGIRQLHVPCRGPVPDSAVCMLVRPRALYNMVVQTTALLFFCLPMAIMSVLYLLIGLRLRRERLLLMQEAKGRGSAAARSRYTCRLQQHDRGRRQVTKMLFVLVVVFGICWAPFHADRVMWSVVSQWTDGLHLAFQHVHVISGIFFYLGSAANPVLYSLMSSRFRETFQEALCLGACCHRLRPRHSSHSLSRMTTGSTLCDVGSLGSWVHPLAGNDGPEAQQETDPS
The experiment can be described thus: Agonist activity at human NMU1 receptor at 100 uM to 5 mM.

Experiment [2] has as its target T2, Adenosine receptor A1 (Homo sapiens) (UniProt P30542).
T2 sequence (whole entry): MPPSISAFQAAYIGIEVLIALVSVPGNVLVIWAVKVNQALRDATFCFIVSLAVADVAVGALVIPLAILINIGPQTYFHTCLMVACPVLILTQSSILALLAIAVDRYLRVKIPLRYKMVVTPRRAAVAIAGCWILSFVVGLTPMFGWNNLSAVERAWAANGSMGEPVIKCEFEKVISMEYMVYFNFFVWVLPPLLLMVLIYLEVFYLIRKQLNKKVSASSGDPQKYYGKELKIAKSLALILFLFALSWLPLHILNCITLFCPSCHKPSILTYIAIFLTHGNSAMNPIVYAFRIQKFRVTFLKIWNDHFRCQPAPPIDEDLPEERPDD
As to the kind of experiment: Agonist activity at human A1 receptor at 100 uM to 5 mM.

Experiment [3] has as its target Melanocortin receptor 3 (Homo sapiens) (UniProt P41968). As to the kind of experiment: Agonist activity at human MC3 receptor at 100 uM to 5 mM.
The target in experiment [4] is Melanocyte-stimulating hormone receptor (Mus musculus) (UniProt Q01727). The experiment can be described thus: Agonist activity at mouse MC1 receptor at 100 uM to 5 mM.
Experiment [5] deals with T3, 5-hydroxytryptamine receptor 2C (Homo sapiens) (UniProt P28335).
T3 sequence (whole entry): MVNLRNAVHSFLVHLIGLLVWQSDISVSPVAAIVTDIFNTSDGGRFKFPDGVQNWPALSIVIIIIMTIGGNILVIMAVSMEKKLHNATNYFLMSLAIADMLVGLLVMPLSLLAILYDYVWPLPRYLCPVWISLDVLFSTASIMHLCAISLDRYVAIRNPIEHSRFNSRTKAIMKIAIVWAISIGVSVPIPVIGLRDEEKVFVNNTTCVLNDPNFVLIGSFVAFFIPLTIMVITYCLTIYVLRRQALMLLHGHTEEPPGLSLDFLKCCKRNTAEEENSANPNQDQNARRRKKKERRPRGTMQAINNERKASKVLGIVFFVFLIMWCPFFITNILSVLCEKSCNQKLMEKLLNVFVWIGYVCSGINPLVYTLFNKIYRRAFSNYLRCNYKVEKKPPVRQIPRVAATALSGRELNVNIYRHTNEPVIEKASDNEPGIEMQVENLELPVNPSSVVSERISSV
As to the kind of experiment: Agonist activity at human 5HT2C receptor at 100 uM to 5 mM.

In experiment [6] the target is T4, Muscarinic acetylcholine receptor M1 (Homo sapiens) (UniProt P11229).
T4 sequence (whole entry): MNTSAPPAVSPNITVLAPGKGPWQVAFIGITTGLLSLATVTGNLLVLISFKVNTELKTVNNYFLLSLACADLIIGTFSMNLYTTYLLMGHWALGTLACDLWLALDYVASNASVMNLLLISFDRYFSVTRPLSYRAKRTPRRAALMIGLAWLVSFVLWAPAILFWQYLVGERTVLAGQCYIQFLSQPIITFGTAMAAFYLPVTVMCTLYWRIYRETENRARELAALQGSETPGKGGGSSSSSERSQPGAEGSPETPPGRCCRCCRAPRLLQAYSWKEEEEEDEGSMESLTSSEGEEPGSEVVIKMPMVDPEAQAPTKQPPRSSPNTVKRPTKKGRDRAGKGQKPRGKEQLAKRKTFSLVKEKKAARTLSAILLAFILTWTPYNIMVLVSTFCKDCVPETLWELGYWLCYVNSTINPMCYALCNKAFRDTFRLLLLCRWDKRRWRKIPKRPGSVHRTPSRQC
The experiment can be described thus: Agonist activity at human M1 receptor at 100 uM to 5 mM.

Experiment [7] concerns the target Melanocyte-stimulating hormone receptor (Homo sapiens) (UniProt Q01726). As to the kind of experiment: Agonist activity at human MC1 receptor at 100 uM to 5 mM.
In experiment [8] the target is Melanin-concentrating hormone receptor 1 (Homo sapiens) (UniProt Q99705). The experiment can be described thus: Agonist activity at human MCH1 receptor at 100 uM to 5 mM.
The target in experiment [9] is Glucagon receptor (Homo sapiens) (UniProt P47871). The experiment can be described thus: Agonist activity at human Glu receptor at 100 uM to 5 mM.
Experiment [10] deals with Melanocortin receptor 4 (Homo sapiens) (UniProt P32245). As to the kind of experiment: Agonist activity at human MC4 receptor at 100 uM to 5 mM.
Experiment [11] addresses D(1B) dopamine receptor (Homo sapiens) (UniProt P21918). The experiment can be described thus: Agonist activity at human D5 receptor at 100 uM to 5 mM.
A further experiment has as its target Neuromedin-U receptor 2 (Homo sapiens, UniProt Q9GZQ4). The experiment can be described thus: Agonist activity at human NMU2R transfected in HEK293 cells after 7 hrs by luciferase reporter gene assay. The settings on record: hek293. Type of experiment: cell-based. In outline:
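HEK-293 cells were stably co-transfected with a reporter gene construct and human NMU2R cDNA in pcDNA3.1(+), maintained under G418 selection at 37 °C in 5% CO2, then seeded and incubated overnight. Compounds were added at various concentrations for 7 h at 37 °C, followed by Bright-Glo luciferase read-out. Forskolin and NMU served as positive controls. EC50 was fitted by four-parameter logistic regression; means ± SEM of three independent experiments.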
On the technique in general: Reporter assays use an easily measured gene product as a stand-in for the process of interest.

Structures are written as SMILES. Calls of active or inactive are those of the source. The calls are words filed in the database; no cut-off is given here.

Chain of Glucagon receptor (Homo sapiens) (P47871 whole entry): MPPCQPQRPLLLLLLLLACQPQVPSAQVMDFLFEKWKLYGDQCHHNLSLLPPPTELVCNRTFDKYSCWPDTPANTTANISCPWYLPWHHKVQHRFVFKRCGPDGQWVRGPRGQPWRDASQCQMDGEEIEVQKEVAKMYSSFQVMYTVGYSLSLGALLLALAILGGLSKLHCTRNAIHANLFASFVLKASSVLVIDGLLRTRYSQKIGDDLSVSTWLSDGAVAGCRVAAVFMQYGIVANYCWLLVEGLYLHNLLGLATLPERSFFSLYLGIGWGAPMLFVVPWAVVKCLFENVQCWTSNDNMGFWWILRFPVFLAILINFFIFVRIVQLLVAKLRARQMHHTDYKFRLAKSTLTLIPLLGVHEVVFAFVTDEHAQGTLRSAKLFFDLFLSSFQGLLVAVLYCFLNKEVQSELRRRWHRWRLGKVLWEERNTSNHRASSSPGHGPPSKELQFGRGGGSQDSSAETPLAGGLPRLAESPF
Chain of Melanin-concentrating hormone receptor 1 (Homo sapiens) (Q99705 whole entry): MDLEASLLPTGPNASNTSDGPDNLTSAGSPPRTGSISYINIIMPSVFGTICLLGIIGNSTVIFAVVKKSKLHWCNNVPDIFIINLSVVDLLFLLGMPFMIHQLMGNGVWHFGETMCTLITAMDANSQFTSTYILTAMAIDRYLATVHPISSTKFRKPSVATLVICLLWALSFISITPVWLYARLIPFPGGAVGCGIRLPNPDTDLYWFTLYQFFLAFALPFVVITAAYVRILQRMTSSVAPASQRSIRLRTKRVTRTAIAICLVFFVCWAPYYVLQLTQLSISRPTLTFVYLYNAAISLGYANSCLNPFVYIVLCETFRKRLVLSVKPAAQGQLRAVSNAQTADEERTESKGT
Chain of Melanocyte-stimulating hormone receptor (Mus musculus) (Q01727 whole entry, looked up): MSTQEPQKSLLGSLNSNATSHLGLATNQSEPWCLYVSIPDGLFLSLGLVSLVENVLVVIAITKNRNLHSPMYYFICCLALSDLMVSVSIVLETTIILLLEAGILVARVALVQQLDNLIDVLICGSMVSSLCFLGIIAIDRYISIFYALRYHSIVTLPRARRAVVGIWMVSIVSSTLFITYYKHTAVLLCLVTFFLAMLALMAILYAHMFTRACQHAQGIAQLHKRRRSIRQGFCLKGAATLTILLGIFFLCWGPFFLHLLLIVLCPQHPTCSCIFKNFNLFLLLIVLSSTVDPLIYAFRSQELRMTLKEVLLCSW
Chain of Melanocortin receptor 4 (Homo sapiens) (P32245 whole entry): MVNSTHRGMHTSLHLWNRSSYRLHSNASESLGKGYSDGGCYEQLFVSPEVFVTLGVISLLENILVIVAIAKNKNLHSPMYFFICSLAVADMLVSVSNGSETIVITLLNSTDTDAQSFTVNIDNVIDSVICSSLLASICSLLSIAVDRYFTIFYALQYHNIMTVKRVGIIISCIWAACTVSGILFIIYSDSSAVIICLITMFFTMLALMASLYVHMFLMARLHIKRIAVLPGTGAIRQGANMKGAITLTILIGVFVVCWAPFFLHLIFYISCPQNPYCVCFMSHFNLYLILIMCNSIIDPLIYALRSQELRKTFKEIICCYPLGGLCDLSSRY
Chain of Melanocortin receptor 3 (Homo sapiens) (P41968 whole entry): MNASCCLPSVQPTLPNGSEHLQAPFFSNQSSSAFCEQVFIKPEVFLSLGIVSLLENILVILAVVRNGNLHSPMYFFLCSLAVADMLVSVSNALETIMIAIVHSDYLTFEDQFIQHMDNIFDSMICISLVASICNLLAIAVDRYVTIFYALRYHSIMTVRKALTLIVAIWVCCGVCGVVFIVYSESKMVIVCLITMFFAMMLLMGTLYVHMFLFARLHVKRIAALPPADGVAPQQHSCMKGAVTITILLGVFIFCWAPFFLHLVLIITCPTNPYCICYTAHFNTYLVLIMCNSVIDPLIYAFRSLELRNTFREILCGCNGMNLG
Chain of Neuromedin-U receptor 2 (Q9GZQ4 whole entry): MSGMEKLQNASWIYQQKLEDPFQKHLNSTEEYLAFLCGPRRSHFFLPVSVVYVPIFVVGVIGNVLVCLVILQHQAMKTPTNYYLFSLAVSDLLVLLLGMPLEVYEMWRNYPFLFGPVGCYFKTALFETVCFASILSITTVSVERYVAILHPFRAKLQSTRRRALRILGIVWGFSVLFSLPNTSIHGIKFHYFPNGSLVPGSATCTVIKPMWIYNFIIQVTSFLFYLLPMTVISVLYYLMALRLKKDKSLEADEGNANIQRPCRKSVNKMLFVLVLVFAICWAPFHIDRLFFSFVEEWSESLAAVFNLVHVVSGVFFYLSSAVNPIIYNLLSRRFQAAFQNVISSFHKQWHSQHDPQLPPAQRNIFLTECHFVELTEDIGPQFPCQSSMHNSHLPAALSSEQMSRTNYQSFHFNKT
Chain of D(1B) dopamine receptor (Homo sapiens) (P21918 whole entry): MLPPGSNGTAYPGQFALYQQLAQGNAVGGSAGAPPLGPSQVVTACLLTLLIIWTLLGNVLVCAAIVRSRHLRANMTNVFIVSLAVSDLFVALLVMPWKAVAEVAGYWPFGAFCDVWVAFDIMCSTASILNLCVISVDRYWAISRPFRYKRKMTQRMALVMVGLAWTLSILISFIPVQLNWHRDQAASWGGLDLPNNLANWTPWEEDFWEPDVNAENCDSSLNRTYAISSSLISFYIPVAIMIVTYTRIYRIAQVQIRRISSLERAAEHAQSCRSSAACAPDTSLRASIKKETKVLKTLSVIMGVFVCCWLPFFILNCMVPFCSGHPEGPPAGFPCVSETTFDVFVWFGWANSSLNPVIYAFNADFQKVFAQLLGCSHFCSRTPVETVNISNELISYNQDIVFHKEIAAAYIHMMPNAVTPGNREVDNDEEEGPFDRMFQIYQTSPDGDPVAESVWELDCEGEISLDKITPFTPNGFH
Chain of Melanocyte-stimulating hormone receptor (Homo sapiens) (Q01726 whole entry, looked up): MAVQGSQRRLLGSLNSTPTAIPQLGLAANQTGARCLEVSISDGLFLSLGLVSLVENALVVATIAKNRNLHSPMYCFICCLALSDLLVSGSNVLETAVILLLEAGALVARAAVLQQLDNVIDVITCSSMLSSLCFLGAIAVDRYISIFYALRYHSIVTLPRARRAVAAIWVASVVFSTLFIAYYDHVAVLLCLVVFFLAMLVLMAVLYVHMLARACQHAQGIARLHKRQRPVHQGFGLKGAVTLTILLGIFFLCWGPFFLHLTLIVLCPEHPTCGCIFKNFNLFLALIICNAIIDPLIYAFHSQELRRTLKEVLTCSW

Consider `CCN(CC)c1ccc(-c2oc3ccccc3c(=O)c2O)cc1`, for which the result in experiment [1], in experiment [2], in experiment [3], in experiment [4], in experiment [5] and in experiment [6] was inactive. In addition, the result in experiment [7], in experiment [8], in experiment [9], in experiment [10] and in [11] was inactive. The EC50 entry at Neuromedin-U receptor 2 is on record as “Not Active”.
Take `O=c1c(O)c(-c2ccc(O)c(O)c2)oc2ccccc12`: the result in [1], in [2], in experiment [3], in experiment [4], in experiment [5] and in experiment [6] was inactive. The outcome in experiment [7], in [8], in [9], in experiment [10] and in [11] was inactive. In addition, on Neuromedin-U receptor 2, the EC50 result is “Not Active”.
Consider `O=c1c(O)c(-c2ccc(O)cc2)oc2ccccc12`, for which the outcome in experiment [1], in experiment [2], in experiment [3], in experiment [4], in experiment [5] and in [6] was inactive. The outcome in [7], in experiment [8], in experiment [9], in [10] and in experiment [11] was inactive. The EC50 result on Neuromedin-U receptor 2 is on record as “Not Active”.
For `O=c1cc(-c2ccc(O)cc2)oc2ccccc12`, the outcome in experiment [1], in experiment [2], in [3], in experiment [4], in experiment [5] and in experiment [6] was inactive. Also, the outcome in experiment [7], in [8], in experiment [9], in [10] and in [11] was inactive. Also, the EC50 entry at Neuromedin-U receptor 2 was “Not Active”.
For `O=c1c(O)c(-c2ccc(Cl)cc2Cl)oc2ccccc12`, the outcome in experiment [1], in experiment [2], in experiment [3], in experiment [4], in [5] and in experiment [6] was inactive. For the same compound, the outcome in experiment [7], in experiment [8], in experiment [9], in [10] and in [11] was inactive. The EC50 result at Neuromedin-U receptor 2 was “Not Active”.
As to `COc1cccc(-c2oc3ccccc3c(=O)c2O)c1`, the outcome in [1], in experiment [2], in experiment [3], in [4], in [5] and in experiment [6] was inactive. In addition, the outcome in experiment [7], in [8], in experiment [9], in experiment [10] and in experiment [11] was inactive. Besides, the EC50 entry on Neuromedin-U receptor 2 is “Not Active”.
For the compound `O=c1cc(-c2ccccc2F)oc2ccccc12`, the outcome in experiment [1], in experiment [2], in [3], in experiment [4], in experiment [5] and in experiment [6] was inactive. The result in experiment [7], in [8], in experiment [9], in experiment [10] and in [11] was inactive. The EC50 entry on Neuromedin-U receptor 2 is “Not Active”.
As to `CN(C)c1ccc(-c2oc3ccccc3c(=O)c2O)cc1`, the result in experiment [1], in [2], in experiment [3], in experiment [4], in [5] and in experiment [6] was inactive. In addition, the outcome in experiment [7], in experiment [8], in experiment [9], in [10] and in experiment [11] was inactive. In addition, the EC50 result at Neuromedin-U receptor 2 is recorded as “Not Active”.
For the compound `O=c1c(O)c(-c2c(F)cccc2Cl)oc2ccccc12`, the result in experiment [1], in [2], in experiment [3], in [4], in experiment [5] and in [6] was inactive. Further, the result in [7], in experiment [8], in experiment [9], in experiment [10] and in experiment [11] was inactive. The EC50 entry on Neuromedin-U receptor 2 is “Not Active”.
For the compound `Fc1ccccc1C1C=Cc2ccccc2O1` (racemic), the outcome in [1], in experiment [2], in experiment [3], in experiment [4], in experiment [5] and in [6] was inactive. For the same compound, the result in experiment [7], in experiment [8], in experiment [9], in experiment [10] and in experiment [11] was inactive. The EC50 result at Neuromedin-U receptor 2 was “Not Active”.
